Experimental data as given in ChEMBL document CHEMBL5724801, “EUbOPEN Chemogenomics Library - Multiplex” (2024).
Several values for one entry are separate records, joined by “and”; a condition that tells them apart may be missing. Identical values can stand only once.

System: HEK-293T
Test: Multiplex assay against HEK293T
Type: toxicity, cell-based
Conditions: human
How it was run: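 At seeding, live cells were stained with Hoechst33342, BioTracker Green Microtubule Cytoskeleton Dye, MitoTracker Red and Annexin V Alexa Fluor 680. After compound addition they were imaged on a CQ1 microscope at 37°C and 5% CO2, and CellPathfinder machine-learning gating sorted them into Hoechst high-intensity objects or normal cells, with normal cells further split into healthy, pyknosed or fragmented nuclei and pyknosed cells into mitotic or apoptotic. Tubulin, mitochondrial-mass and membrane-permeability phenotypes are given as per cents of cells with healthy nuclei.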

[1] = 12 h, 1 µM, compound concentration 1 uM
[2] = 12 h, 10 µM, compound concentration 10 uM
[3] = 24 h, 1 µM, compound concentration 1 uM
[4] = 24 h, 10 µM, compound concentration 10 uM
[5] = 48 h, 1 µM, compound concentration 1 uM
[6] = 48 h, 10 µM, compound concentration 10 uM

For `CCCCCCNC(=O)Nc1ccc(S(=O)(=O)Nc2ccc(CCNC[C@H](O)COc3ccc(O)cc3)cc2)cc1` [L-755507], the “Population Apoptotic (%)” value [1] was 35% and 31%, the “Population Fragmented Nuclei (%)” value [1] was 8% and 6% and the “Population Healthy Nuclei (%)” value [1] was 84% and 83%. The “Population Hoechst High Intensity Objects (%)” value [1] was 7%, the “Population Membrane Permeable-Phenotype (%)” value [1] was 0% and the “Population Mitochondria Different-Phenotype (%)” value [1] was 39% and 64%. For the same compound, the “Population Mitotic Cells (%)” value [1] was 64% and 68%, the “Population Normal (%)” value [1] was 92% and the “Population Pyknosed Nuclei (%)” value [1] was 7% and 10%. The “Population Tubulin-Different-Phenotype (%)” value [1] was 28% and 32%, the “Total Cell Count” value [1] was 494 and 403 and the “Population Apoptotic (%)” value [2] was 58% and 71%. The “Population Fragmented Nuclei (%)” value [2] was 10% and 8%, the “Population Healthy Nuclei (%)” value [2] was 74% and 79% and the “Population Hoechst High Intensity Objects (%)” value [2] was 17% and 7%. The “Population Membrane Permeable-Phenotype (%)” value [2] was 0%, the “Population Mitochondria Different-Phenotype (%)” value [2] was 69% and 87% and the “Population Mitotic Cells (%)” value [2] was 41% and 28%. The “Population Normal (%)” value [2] was 82% and 92%, the “Population Pyknosed Nuclei (%)” value [2] was 14% and 11% and the “Population Tubulin-Different-Phenotype (%)” value [2] was 68% and 61%. For the same compound, the “Total Cell Count” value [2] was 384 and 341, the “Population Apoptotic (%)” value [3] was 19% and 30% and the “Population Fragmented Nuclei (%)” value [3] was 9% and 11%. For the same compound, the “Population Healthy Nuclei (%)” value [3] was 80%, the “Population Hoechst High Intensity Objects (%)” value [3] was 5% and 4% and the “Population Membrane Permeable-Phenotype (%)” value [3] was 0%. The “Population Mitochondria Different-Phenotype (%)” value [3] was 20% and 42%, the “Population Mitotic Cells (%)” value [3] was 80% and 70% and the “Population Normal (%)” value [3] was 94% and 95%. For the same compound, the “Population Pyknosed Nuclei (%)” value [3] was 9% and 7%, the “Population Tubulin-Different-Phenotype (%)” value [3] was 20% and 22% and the “Total Cell Count” value [3] was 634 and 547. For the same compound, the “Population Apoptotic (%)” value [4] was 26% and 48%, the “Population Fragmented Nuclei (%)” value [4] was 8% and 7% and the “Population Healthy Nuclei (%)” value [4] was 80% and 83%. For the same compound, the “Population Hoechst High Intensity Objects (%)” value [4] was 14% and 9%, the “Population Membrane Permeable-Phenotype (%)” value [4] was 0% and the “Population Mitochondria Different-Phenotype (%)” value [4] was 59% and 68%. The “Population Mitotic Cells (%)” value [4] was 73% and 51%, the “Population Normal (%)” value [4] was 85% and 90% and the “Population Pyknosed Nuclei (%)” value [4] was 11% and 9%. For the same compound, the “Population Tubulin-Different-Phenotype (%)” value [4] was 42% and 51%, the “Total Cell Count” value [4] was 461 and 402 and the “Population Apoptotic (%)” value [5] was 10% and 15%. The “Population Fragmented Nuclei (%)” value [5] was 12% and 13%, the “Population Healthy Nuclei (%)” value [5] was 81% and 80% and the “Population Hoechst High Intensity Objects (%)” value [5] was 3% and 5%. For the same compound, the “Population Membrane Permeable-Phenotype (%)” value [5] was 2%, the “Population Mitochondria Different-Phenotype (%)” value [5] was 16% and 24% and the “Population Mitotic Cells (%)” value [5] was 89% and 84%. For the same compound, the “Population Normal (%)” value [5] was 96% and 94%, the “Population Pyknosed Nuclei (%)” value [5] was 6% and the “Population Tubulin-Different-Phenotype (%)” value [5] was 15% and 20%. For the same compound, the “Total Cell Count” value [5] was 1052 and 775, the “Population Apoptotic (%)” value [6] was 46% and 65% and the “Population Fragmented Nuclei (%)” value [6] was 15% and 13%. For the same compound, the “Population Healthy Nuclei (%)” value [6] was 75% and 80%, the “Population Hoechst High Intensity Objects (%)” value [6] was 11% and 8% and the “Population Membrane Permeable-Phenotype (%)” value [6] was 1% and 0%. The “Population Mitochondria Different-Phenotype (%)” value [6] was 36% and 47%, the “Population Mitotic Cells (%)” value [6] was 53% and 34% and the “Population Normal (%)” value [6] was 88% and 91%. The “Population Pyknosed Nuclei (%)” value [6] was 9% and 5%, the “Population Tubulin-Different-Phenotype (%)” value [6] was 32% and 39% and the “Total Cell Count” value [6] was 598 and 596.
With `CN1CCN2c3ncccc3Cc3ccccc3C2C1` (configuration not stated) [MIRTAZAPINE] the “Population Apoptotic (%)” value [1] was 58% and 51%, the “Population Fragmented Nuclei (%)” value [1] was 4% and 3% and the “Population Healthy Nuclei (%)” value [1] was 88% and 79%. For the same compound, the “Population Hoechst High Intensity Objects (%)” value [1] was 5% and 7%, the “Population Membrane Permeable-Phenotype (%)” value [1] was 0% and the “Population Mitochondria Different-Phenotype (%)” value [1] was 41% and 68%. The “Population Mitotic Cells (%)” value [1] was 41% and 48%, the “Population Normal (%)” value [1] was 94% and 92% and the “Population Pyknosed Nuclei (%)” value [1] was 7% and 17%. For the same compound, the “Population Tubulin-Different-Phenotype (%)” value [1] was 22% and 21%, the “Total Cell Count” value [1] was 402 and 329 and the “Population Apoptotic (%)” value [2] was 45% and 47%. For the same compound, the “Population Fragmented Nuclei (%)” value [2] was 9% and 5%, the “Population Healthy Nuclei (%)” value [2] was 75% and 79% and the “Population Hoechst High Intensity Objects (%)” value [2] was 6%. The “Population Membrane Permeable-Phenotype (%)” value [2] was 0% and 1%, the “Population Mitochondria Different-Phenotype (%)” value [2] was 49% and 64% and the “Population Mitotic Cells (%)” value [2] was 54% and 52%. For the same compound, the “Population Normal (%)” value [2] was 93%, the “Population Pyknosed Nuclei (%)” value [2] was 15% and the “Population Tubulin-Different-Phenotype (%)” value [2] was 43% and 36%. The “Total Cell Count” value [2] was 228 and 240, the “Population Apoptotic (%)” value [3] was 33% and 42% and the “Population Fragmented Nuclei (%)” value [3] was 9% and 6%. The “Population Healthy Nuclei (%)” value [3] was 80% and 79%, the “Population Hoechst High Intensity Objects (%)” value [3] was 3% and 6% and the “Population Membrane Permeable-Phenotype (%)” value [3] was 0%. The “Population Mitochondria Different-Phenotype (%)” value [3] was 35% and 47%, the “Population Mitotic Cells (%)” value [3] was 66% and 57% and the “Population Normal (%)” value [3] was 97% and 93%. The “Population Pyknosed Nuclei (%)” value [3] was 10% and 14%, the “Population Tubulin-Different-Phenotype (%)” value [3] was 18% and 17% and the “Total Cell Count” value [3] was 601 and 373. For the same compound, the “Population Apoptotic (%)” value [4] was 44% and 32%, the “Population Fragmented Nuclei (%)” value [4] was 9% and 5% and the “Population Healthy Nuclei (%)” value [4] was 78% and 80%. For the same compound, the “Population Hoechst High Intensity Objects (%)” value [4] was 3% and 5%, the “Population Membrane Permeable-Phenotype (%)” value [4] was 0% and the “Population Mitochondria Different-Phenotype (%)” value [4] was 40% and 44%. For the same compound, the “Population Mitotic Cells (%)” value [4] was 55% and 67%, the “Population Normal (%)” value [4] was 96% and 94% and the “Population Pyknosed Nuclei (%)” value [4] was 12% and 13%. For the same compound, the “Population Tubulin-Different-Phenotype (%)” value [4] was 28% and 18%, the “Total Cell Count” value [4] was 274 and 314 and the “Population Apoptotic (%)” value [5] was 23% and 44%. The “Population Fragmented Nuclei (%)” value [5] was 11% and 13%, the “Population Healthy Nuclei (%)” value [5] was 82% and 80% and the “Population Hoechst High Intensity Objects (%)” value [5] was 2% and 3%. For the same compound, the “Population Membrane Permeable-Phenotype (%)” value [5] was 1% and 0%, the “Population Mitochondria Different-Phenotype (%)” value [5] was 19% and 21% and the “Population Mitotic Cells (%)” value [5] was 76% and 55%. The “Population Normal (%)” value [5] was 97% and 96%, the “Population Pyknosed Nuclei (%)” value [5] was 6% and the “Population Tubulin-Different-Phenotype (%)” value [5] was 13% and 9%. For the same compound, the “Total Cell Count” value [5] was 885 and 562, the “Population Apoptotic (%)” value [6] was 31% and 30% and the “Population Fragmented Nuclei (%)” value [6] was 14% and 11%. For the same compound, the “Population Healthy Nuclei (%)” value [6] was 74% and 81%, the “Population Hoechst High Intensity Objects (%)” value [6] was 2% and 3% and the “Population Membrane Permeable-Phenotype (%)” value [6] was 0%. The “Population Mitochondria Different-Phenotype (%)” value [6] was 36% and 30%, the “Population Mitotic Cells (%)” value [6] was 68% and 69% and the “Population Normal (%)” value [6] was 97% and 96%. For the same compound, the “Population Pyknosed Nuclei (%)” value [6] was 10% and 7%, the “Population Tubulin-Different-Phenotype (%)” value [6] was 20% and 12% and the “Total Cell Count” value [6] was 390 and 521.
